The subject of the assay is Trypanosoma cruzi. Briefly: Inhibitory concentration against Trypanosoma cruzi (epimastigotes). The format is functional, organism-based. In outline: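 T. cruzi epimastigotes (Y strain) grown at 28 °C in brain-heart infusion (37 g/L) medium with hemin chlorohydrate (20 mg/L) and 10% newborn calf serum. Initial inoculum 2-3 × 10^6 cells/mL, counted in a Neubauer chamber. Each drug tested at four concentrations with a drug-free control per group. Growth read as absorbance at 600 nm against medium blank. Percent inhibition taken from the start-to-end absorbance change relative to control.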

The IC50 is the point on the concentration scale where inhibition reaches its midpoint. A high value points to lower potency. As to `CCNC(=O)OCCCOc1ccc(OC)cc1`, the IC50 was above 350 µM.
In turn, `C=COC(=O)OCCCOc1ccc(Oc2ccccc2)cc1` yielded an IC50 of 260 µM.
In turn, `OC(c1ccccc1)c1ccc(OCCOC2CCCCO2)cc1` (stereo not given) displayed an IC50 above 500 µM.
In the case of `c1ccc(Oc2ccc(OCCOC3CCCCO3)cc2)cc1` (stereo not given) it was 138 µM; in that of `CCNC(=O)OC/C=C(\C)CC/C=C(\C)CCC=C(C)C`, 147 µM.
The molecule `C=CCOc1ccc(C(=O)c2ccccc2)cc1` showed an IC50 of 129 µM.
For the molecule `C=COC(=O)OC(C)COc1ccc(Oc2ccccc2)cc1` (stereo not given), the IC50 was above 240 µM.
Under `O=C(c1ccccc1)c1ccc(OCCOC2CCCCO2)cc1` (stereo not given) stands 268 µM; under `CC(C)=CCC/C(C)=C/COC1CCCCO1` (stereo not given), 68 µM.
In the case of `CCNC(=O)OCC(O)COc1ccc(Oc2ccccc2)cc1` (stereo not given) it was 233 µM.
Under `OCC(O)COc1ccc(Oc2ccccc2)cc1` (stereo not given) stands 270 µM; under `CCNC(=O)OCCOc1ccc(C(=O)c2ccccc2)cc1`, above 300 µM.
`CCNC(=O)OC(C)COc1ccc(OC)cc1` (stereo not given): the half-maximal inhibitory concentration (IC50) was above 350 µM.
Consider `COc1ccc(OCC(C)O)cc1` (stereo not given), for which the IC50 is above 500 µM.
In turn, `OC(COc1ccc(Oc2ccccc2)cc1)COC1CCCCO1` (stereo not given) came in with an IC50 of 142 µM.
Take `COc1ccc(OCCO)cc1`: the IC50 is above 500 µM.
`CC(C)=CCC/C(C)=C/CC/C(C)=C/COC1CCCCO1` (stereo not given) had an IC50 of 78 µM.
For the molecule `CCNC(=O)OC/C=C(\C)CCC=C(C)C`, the IC50 turned out to be 176 µM.
Consider `CCSC(=O)OC/C=C(\C)CC/C=C(\C)CCC1OC1(C)C` (stereo not given), for which inhibition was half-maximal at 210 µM (IC50).
In the case of `O=C(c1ccccc1)c1ccc(OCCO)cc1` it was above 400 µM; in that of `C=COC(=O)OC/C=C(\C)CC/C=C(\C)CCC=C(C)C`, above 500 µM; in that of `CCNC(=O)OCCOc1ccc(OC)cc1`, above 300 µM.
In the case of `COc1ccc(OCCOC2CCCCO2)cc1` (stereo not given) it was 218 µM; in that of `C=CCOc1ccc(OC)cc1` [1-allyloxy-4-methoxybenzene], 209 µM.
Consider `COc1ccc(OCCCOC2CCCCO2)cc1` (stereo not given), for which the IC50 is above 300 µM.

(Values after ChEMBL document CHEMBL1130423, “Design, synthesis, and biological evaluation of new growth inhibitors of Trypanosoma cruzi (epimastigotes)” (J Med Chem, 1997).)
